In ChEMBL document CHEMBL3046020, “Enantioselectivity in the phytotoxicity of herbicide imazethapyr” (2009):

Assays:
Zea mays [1] = test: Phytotoxicity in Zea mays (maize) assessed as total root length measured per plant at 100 ug/L measured 5 days post compound treatment (reference value: 12.32 +/- 1.46 cm); assay type: functional
Zea mays [2] = test: Phytotoxicity in Zea mays (maize) assessed as shoot height at 200 ug/L measured 5 days post compound treatment (reference value: 6.89 +/- 0.30 cm); assay type: functional
Zea mays [3] = test: Phytotoxicity in Zea mays assessed (maize) as total root length measured per plant at 400 ug/L measured 5 days post compound treatment (reference value: 12.32 +/- 1.46 cm); assay type: functional
Zea mays [4] = test: Increase in root diameter in Zea mays (maize) seedlings at 100 to 800 ug/L; assay type: functional, organism-based
How it was run: (§1)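 Maize seedlings were grown in a chamber (12 h light, 10,000 lx, 25/20 °C, 60% RH) for five days under graded levels of S-(+)-, R-(-)- or racemic IM. Root diameter, volume, surface area and tip number were measured per plant with an automatic root scanner. Values are means ± SD of three replicates of 10 randomly selected seedlings each.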

Zea mays [5] = test: Phytotoxicity in Zea mays (maize) assessed as shoot dry weight assessed per 10 plants at 200 ug/L measured 5 days post compound treatment (reference value: 101.2 +/- 4.5 mg); assay type: functional
Zea mays [6] = test: Phytotoxicity in Zea mays (maize) assessed as root dry weight assessed per 10 plants at 100 ug/L measured 5 days post compound treatment (reference value: 42.8 +/- 0.7 mg); assay type: functional
Zea mays [7] = test: Effect on root volume in Zea mays (maize) seedlings at 100 to 800 ug/L; assay type: functional, organism-based; how it was run: as §1
Zea mays [8] = test: Phytotoxicity in Zea mays assessed (maize) as total root length measured per plant at 800 ug/L measured 5 days post compound treatment (reference value: 12.32 +/- 1.46 cm); assay type: functional
Zea mays [9] = test: Phytotoxicity in Zea mays (maize) assessed as shoot dry weight assessed per 10 plants at 800 ug/L measured 5 days post compound treatment (reference value: 101.2 +/- 4.5 mg); assay type: functional
Zea mays [10] = test: Reduction in root tips in Zea mays (maize) seedlings at 100 to 800 ug/L; assay type: functional, organism-based; how it was run: as §1
Zea mays [11] = test: Phytotoxicity in Zea mays (maize) assessed as shoot height at 400 ug/L measured 5 days post compound treatment (reference value: 6.89 +/- 0.30 cm); assay type: functional
Zea mays [12] = test: Phytotoxicity in Zea mays (maize) assessed as shoot dry weight assessed per 10 plants at 400 ug/L measured 5 days post compound treatment (reference value: 101.2 +/- 4.5 mg); assay type: functional
Zea mays [13] = test: Phytotoxicity in Zea mays (maize) assessed as root dry weight assessed per 10 plants at 800 ug/L measured 5 days post compound treatment (reference value: 42.8 +/- 0.7 mg); assay type: functional
Zea mays [14] = test: Phytotoxicity in Zea mays (maize) assessed as shoot dry weight assessed per 10 plants at 100 ug/L measured 5 days post compound treatment (reference value: 101.2 +/- 4.5 mg); assay type: functional
Zea mays [15] = test: Phytotoxicity in Zea mays (maize) assessed as shoot height at 800 ug/L measured 5 days post compound treatment (reference value: 6.89 +/- 0.30 cm); assay type: functional
Zea mays [16] = test: Reduction of root hair growth in Zea mays (maize) seedlings at 400 ug/L measured 48 hr post dose by microscopy; assay type: functional, organism-based
How it was run: (§2)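 Maize seedlings with primary roots about 2 mm long were moved to 0 or 400 µg L-1 S-(+)-, R-(-)- or racemic IM solution. After 48 h, root tips (border cells) and the densest root-hair zone were examined and photographed under a light microscope. Growth chamber: 12 h light, 25/20 °C, 60% RH.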

Zea mays [17] = test: Phytotoxicity in Zea mays assessed (maize) as total root length measured per plant at 200 ug/L measured 5 days post compound treatment (reference value: 12.32 +/- 1.46 cm); assay type: functional
Zea mays [18] = test: Phytotoxicity in Zea mays (maize) assessed as root dry weight assessed per 10 plants at 400 ug/L measured 5 days post compound treatment (reference value: 42.8 +/- 0.7 mg); assay type: functional
Zea mays [19] = test: Effect on root surface area in Zea mays (maize) seedlings at 100 to 800 ug/L; assay type: functional, organism-based; how it was run: as §1
Zea mays [20] = test: Phytotoxicity in Zea mays (maize) assessed as shoot height at 100 ug/L measured 5 days post compound treatment (reference value: 6.89 +/- 0.30 cm); assay type: functional
Zea mays [21] = test: Phytotoxicity in Zea mays (maize) assessed as root dry weight assessed per 10 plants at 200 ug/L measured 5 days post compound treatment (reference value: 42.8 +/- 0.7 mg); assay type: functional
Zea mays [22] = test: Induction of ultrastructure damage of root tip statocytes in Zea mays (maize) seedlings at 400 ug/L measured 48 hr post dose by transmission electron microscopy; assay type: functional, organism-based
How it was run: (§3)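 Maize seeds surface-sterilized in 10% NaOCl for 10 min, soaked 12 h, germinated on moist gauze. Root-tip sections of 1-3 mm were fixed in 4% glutaraldehyde, postfixed in OsO4 and embedded in Spurr's resin. 80 nm sections were viewed by TEM at 60 kV.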

Zea mays [23] = test: Induction of ultrastructure damage of root tip statocytes in Zea mays seedlings (maize) assessed as dictyosomers swelling at 400 ug/L measured 48 hr post dose by transmission electron microscopy; assay type: functional, organism-based; how it was run: as §3
Zea mays [24] = test: Reduction in root tips in Zea mays (maize) seedlings at 100 ug/L; assay type: functional, organism-based; how it was run: as §1
Zea mays [25] = test: Induction of ultrastructure damage of root tip statocytes in Zea mays (maize) seedlings assessed as induction of cell wall thickening at 400 ug/L measured 48 hr post dose by transmission electron microscopy; assay type: functional, organism-based; how it was run: as §3
Zea mays [26] = test: Reduction of sloughing of border cells from root tips in Zea mays (maize) seedlings at 400 ug/L measured 48 hr post dose by microscopy; assay type: functional, organism-based; how it was run: as §2
Zea mays [27] = test: Induction of ultrastructure damage of root tip statocytes in Zea mays (maize) seedlings assessed as reduction in organelle size at 400 ug/L measured 48 hr post dose by transmission electron microscopy; assay type: functional, organism-based; how it was run: as §3
Zea mays [28] = test: Induction of ultrastructure damage of root tip statocytes in Zea mays (maize) seedlings assessed as destruction of mitochondria envelope membranes at 400 ug/L measured 48 hr post dose by transmission electron microscopy; assay type: functional, organism-based; how it was run: as §3
Zea mays [29] = test: Induction of ultrastructure damage of root tip statocytes in Zea mays (maize) seedlings assessed as reduction in starch grain size at 400 ug/L measured 48 hr post dose by transmission electron microscopy; assay type: functional, organism-based; how it was run: as §3
Zea mays [30] = test: Effect on cell organelles in root tip statocytes in Zea mays (maize) seedlings at 400 ug/L measured 48 hr post dose by transmission electron microscopy; assay type: functional, organism-based; how it was run: as §3

| SMILES | Activity (Zea mays [1]) [cm] | Activity (Zea mays [2]) [cm] | Activity (Zea mays [3]) [cm] | Activity (Zea mays [4]) | Activity (Zea mays [5]) [mg] | Activity (Zea mays [6]) [mg] | Activity (Zea mays [7]) | Activity (Zea mays [8]) [cm] | Activity (Zea mays [9]) [mg] | Activity (Zea mays [10]) | Activity (Zea mays [11]) [cm] | Activity (Zea mays [12]) [mg] | Activity (Zea mays [13]) [mg] | Activity (Zea mays [14]) [mg] | Activity (Zea mays [15]) [cm] | Activity (Zea mays [16]) | Activity (Zea mays [17]) [cm] | Activity (Zea mays [18]) [mg] | Activity (Zea mays [19]) | Activity (Zea mays [20]) [cm] | also measured |
| --- | --- | --- | --- | --- | --- | --- | --- | --- | --- | --- | --- | --- | --- | --- | --- | --- | --- | --- | --- | --- | --- |
| CCc1cnc(C2=NC(C)(C(C)C)C(=O)N2)c(C(=O)O)c1 (racemic) [IMAZETHAPYR] | 8.1 | 6.2 | 5.5 | Toxic | 107.8 | 36.1 | Toxic | 5.2 | 73.4 | Toxic | 4.6 | 83.3 | 29 | 92.4 | 4 | Non-toxic | 7.4 | 26.4 | Toxic | 6.3 | Activity (Zea mays [21]): 34.6 mg |
| CCc1cnc(C2=N[C@](C)(C(C)C)C(=O)N2)c(C(=O)O)c1 [R-(-)-IMAZETHAPYR] | 7.7 | 5.9 | 4.9 | Toxic | 91.9 | 33.8 | Toxic | 4.8 | 57.1 | Toxic | 3.9 | 61.4 | 25.2 | 90.3 | 3.4 | Toxic | 6.4 | 25.7 | Toxic | 6.2 | Activity (Zea mays [22]): Toxic; Activity (Zea mays [23]): Toxic; Activity (Zea mays [24]): Toxic; Activity (Zea mays [25]): Toxic; Activity (Zea mays [26]): Toxic; Activity (Zea mays [27]): Toxic; Activity (Zea mays [28]): Toxic; Activity (Zea mays [29]): Toxic; Activity (Zea mays [21]): 30.5 mg |
| CCc1cnc(C2=N[C@@](C)(C(C)C)C(=O)N2)c(C(=O)O)c1 [S-(+)-IMAZETHAPYR] | 9.4 | 6.3 | 7.2 | Non-toxic | 101.3 | 36.6 | Toxic | 6.1 | 75.6 | Toxic | 5.7 | 85.4 | 29.6 | 100 | 5.1 | Non-toxic | 8.9 | 30.3 | Toxic | 6.5 | Activity (Zea mays [22]): Non-toxic; Activity (Zea mays [30]): Non-toxic; Activity (Zea mays [24]): Non-toxic; Activity (Zea mays [29]): Non-toxic; Activity (Zea mays [21]): 35.1 mg |
